Data: ChEMBL document CHEMBL4689842, “EUbOPEN Chemogenomics Library wave 1” (2021)

System: U2OS
Test: Multiplex assay against U2OS
Type: toxicity, cell-based
Conditions: human
How it was run: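 Values for tubulin, mitochondrial-mass and membrane-permeability phenotypes are per cents of cells with healthy nuclei. These cells were identified by CellPathfinder machine-learning gating of live cells that had been stained at seeding with Hoechst33342, BioTracker Green Microtubule Cytoskeleton Dye, MitoTracker Red and Annexin V Alexa Fluor 680 and imaged on a CQ1 microscope at 37°C and 5% CO2 after compound addition. The gating first set Hoechst high-intensity objects apart from normal cells, then split normal cells into healthy, pyknosed or fragmented nuclei, and pyknosed cells into mitotic or apoptotic.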

[1] = 12 h, 1 µM, compound concentration 1 uM, replicate 1
[2] = 12 h, 1 µM, compound concentration 1 uM, replicate 2
[3] = 12 h, 10 µM, compound concentration 10 uM, replicate 1
[4] = 12 h, 10 µM, compound concentration 10 uM, replicate 2
[5] = 24 h, 1 µM, compound concentration 1 uM, replicate 1
[6] = 24 h, 1 µM, compound concentration 1 uM, replicate 2
[7] = 24 h, 10 µM, compound concentration 10 uM, replicate 1
[8] = 24 h, 10 µM, compound concentration 10 uM, replicate 2
[9] = 48 h, 1 µM, compound concentration 1 uM, replicate 1
[10] = 48 h, 1 µM, compound concentration 1 uM, replicate 2
[11] = 48 h, 10 µM, compound concentration 10 uM, replicate 1
[12] = 48 h, 10 µM, compound concentration 10 uM, replicate 2

Structure (SMILES): Cc1nc(-c2ccc(-c3ccc(C(=O)N4CCc5cc6c(cc54)C4(CCN(C)CC4)CO6)cc3)c(C)c2)no1 [SB-224289]
- Population Apoptotic (%) [1]: 50%
- Population Fragmented Nuclei (%) [1]: 11%
- Population Healthy Nuclei (%) [1]: 74%
- Population Hoechst High Intensity Objects (%) [1]: 8%
- Population Membrane Permeable-Phenotype (%) [1]: 6%
- Population Mitochondria Different-Phenotype (%) [1]: 43%
- Population Mitotic Cells (%) [1]: 50%
- Population Normal (%) [1]: 91%
- Population Pyknosed Nuclei (%) [1]: 13%
- Population Tubulin-Different-Phenotype (%) [1]: 46%
- Total Cell Count [1]: 130
- Population Apoptotic (%) [2]: 28%
- Population Fragmented Nuclei (%) [2]: 4%
- Population Healthy Nuclei (%) [2]: 81%
- Population Hoechst High Intensity Objects (%) [2]: 12%
- Population Membrane Permeable-Phenotype (%) [2]: 10%
- Population Mitochondria Different-Phenotype (%) [2]: 42%
- Population Mitotic Cells (%) [2]: 71%
- Population Normal (%) [2]: 87%
- Population Pyknosed Nuclei (%) [2]: 14%
- Population Tubulin-Different-Phenotype (%) [2]: 37%
- Total Cell Count [2]: 65
- Population Apoptotic (%) [3]: 62%
- Population Fragmented Nuclei (%) [3]: 19%
- Population Healthy Nuclei (%) [3]: 61%
- Population Hoechst High Intensity Objects (%) [3]: 7%
- Population Membrane Permeable-Phenotype (%) [3]: 45%
- Population Mitochondria Different-Phenotype (%) [3]: 98%
- Population Mitotic Cells (%) [3]: 37%
- Population Normal (%) [3]: 92%
- Population Pyknosed Nuclei (%) [3]: 19%
- Population Tubulin-Different-Phenotype (%) [3]: 98%
- Total Cell Count [3]: 147
- Population Apoptotic (%) [4]: 63%
- Population Fragmented Nuclei (%) [4]: 7%
- Population Healthy Nuclei (%) [4]: 77%
- Population Hoechst High Intensity Objects (%) [4]: 11%
- Population Membrane Permeable-Phenotype (%) [4]: 54%
- Population Mitochondria Different-Phenotype (%) [4]: 100%
- Population Mitotic Cells (%) [4]: 36%
- Population Normal (%) [4]: 88%
- Population Pyknosed Nuclei (%) [4]: 15%
- Population Tubulin-Different-Phenotype (%) [4]: 100%
- Total Cell Count [4]: 56
- Population Apoptotic (%) [5]: 53%
- Population Healthy Nuclei (%) [5]: 75%
- Population Hoechst High Intensity Objects (%) [5]: 6%
- Population Membrane Permeable-Phenotype (%) [5]: 4%
- Population Mitochondria Different-Phenotype (%) [5]: 40%
- Population Mitotic Cells (%) [5]: 46%
- Population Normal (%) [5]: 93%
- Population Pyknosed Nuclei (%) [5]: 9%
- Population Tubulin-Different-Phenotype (%) [5]: 25%
- Total Cell Count [5]: 152
- Population Apoptotic (%) [6]: 0%
- Population Fragmented Nuclei (%) [6]: 15%
- Population Healthy Nuclei (%) [6]: 77%
- Population Hoechst High Intensity Objects (%) [6]: 9%
- Population Membrane Permeable-Phenotype (%) [6]: 6%
- Population Mitochondria Different-Phenotype (%) [6]: 38%
- Population Mitotic Cells (%) [6]: 100%
- Population Normal (%) [6]: 90%
- Population Pyknosed Nuclei (%) [6]: 7%
- Population Tubulin-Different-Phenotype (%) [6]: 22%
- Total Cell Count [6]: 73
- Population Apoptotic (%) [7]: 75%
- Population Fragmented Nuclei (%) [7]: 24%
- Population Healthy Nuclei (%) [7]: 51%
- Population Hoechst High Intensity Objects (%) [7]: 9%
- Population Membrane Permeable-Phenotype (%) [7]: 84%
- Population Mitochondria Different-Phenotype (%) [7]: 98%
- Population Mitotic Cells (%) [7]: 25%
- Population Normal (%) [7]: 90%
- Population Pyknosed Nuclei (%) [7]: 23%
- Population Tubulin-Different-Phenotype (%) [7]: 98%
- Total Cell Count [7]: 171
- Population Apoptotic (%) [8]: 76%
- Population Fragmented Nuclei (%) [8]: 16%
- Population Healthy Nuclei (%) [8]: 56%
- Population Hoechst High Intensity Objects (%) [8]: 11%
- Population Membrane Permeable-Phenotype (%) [8]: 86%
- Population Mitochondria Different-Phenotype (%) [8]: 100%
- Population Mitotic Cells (%) [8]: 23%
- Population Normal (%) [8]: 88%
- Population Pyknosed Nuclei (%) [8]: 26%
- Population Tubulin-Different-Phenotype (%) [8]: 100%
- Total Cell Count [8]: 63
- Population Apoptotic (%) [9]: 54%
- Population Fragmented Nuclei (%) [9]: 12%
- Population Healthy Nuclei (%) [9]: 77%
- Population Hoechst High Intensity Objects (%) [9]: 6%
- Population Membrane Permeable-Phenotype (%) [9]: 3%
- Population Mitochondria Different-Phenotype (%) [9]: 15%
- Population Mitotic Cells (%) [9]: 45%
- Population Normal (%) [9]: 93%
- Population Tubulin-Different-Phenotype (%) [9]: 15%
- Total Cell Count [9]: 156
- Population Apoptotic (%) [10]: 50%
- Population Fragmented Nuclei (%) [10]: 9%
- Population Healthy Nuclei (%) [10]: 80%
- Population Hoechst High Intensity Objects (%) [10]: 9%
- Population Membrane Permeable-Phenotype (%) [10]: 8%
- Population Mitochondria Different-Phenotype (%) [10]: 14%
- Population Mitotic Cells (%) [10]: 50%
- Population Normal (%) [10]: 90%
- Population Pyknosed Nuclei (%) [10]: 10%
- Population Tubulin-Different-Phenotype (%) [10]: 11%
- Total Cell Count [10]: 88
- Population Apoptotic (%) [11]: 81%
- Population Fragmented Nuclei (%) [11]: 27%
- Population Healthy Nuclei (%) [11]: 28%
- Population Hoechst High Intensity Objects (%) [11]: 15%
- Population Membrane Permeable-Phenotype (%) [11]: 94%
- Population Mitochondria Different-Phenotype (%) [11]: 97%
- Population Mitotic Cells (%) [11]: 18%
- Population Normal (%) [11]: 84%
- Population Pyknosed Nuclei (%) [11]: 44%
- Population Tubulin-Different-Phenotype (%) [11]: 97%
- Total Cell Count [11]: 225
- Population Apoptotic (%) [12]: 88%
- Population Fragmented Nuclei (%) [12]: 8%
- Population Healthy Nuclei (%) [12]: 46%
- Population Hoechst High Intensity Objects (%) [12]: 18%
- Population Membrane Permeable-Phenotype (%) [12]: 75%
- Population Mitochondria Different-Phenotype (%) [12]: 100%
- Population Mitotic Cells (%) [12]: 11%
- Population Normal (%) [12]: 81%
- Population Pyknosed Nuclei (%) [12]: 45%
- Population Tubulin-Different-Phenotype (%) [12]: 100%
- Total Cell Count [12]: 85
